Measured values as given in the EternaBench riboswitch data.

Tested on: MS2 coat protein
Test: apparent Kd, MS2 coat protein; higher = weaker binding; RNA-MaP array; FMN 200 µM where present
Summary of the method: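 Green signal was scaled to red-channel RNA signal and control-cluster median Fmax, and the apparent Kd was taken as the median of filtered per-cluster binding-curve fits. The binding series used SNAP-549-labelled MS2 coat protein from 0.7 or 1.5 nM, doubling to 3 µM, on designs transcribed by stalled E. coli RNA polymerase on Illumina sequencing-chip clusters. Each series ran without and then with constant ligand in 100 mM Tris-HCl pH 7.5, 80 mM KCl, 4 mM MgCl2, BSA, DTT, yeast tRNA and Tween-20.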

[1] = designed as: OFF switch for flavin mononucleotide, no ligand
[2] = ligand present: flavin mononucleotide, designed as: OFF switch for flavin mononucleotide
[3] = designed as: ON switch for flavin mononucleotide, no ligand
[4] = ligand present: flavin mononucleotide, designed as: ON switch for flavin mononucleotide

Row | Sequence | apparent Kd [1] [nM] | apparent Kd [2] [nM] | apparent Kd [3] [nM] | apparent Kd [4] [nM]
1 | GGUUGUCAUCGUCGUCCUUUCGGUACAUGAGGAUCACCCAUGUAGGAUAUGCUGCAUUCGAUGUGGCAGAAGGGCGUGUGUGUU | 16.7 | 18.4 | – | –
2 | GGUUUGCGGCAGGAUAUCCAUCCGCGGUAUGGUGGAGAAGGGCUGACAUGAGGAUCACCCAUGUGCGUCCUGGG | 26.6 | 38.4 | – | –
3 | GUAACAUGAGGAUCACCCAUGUAUAGAACGCUUAAUAGAUCUGAGGAUAUACUAGAAUUUACGUAGUAGAAGGCAGUGGGUACA | – | – | 35.9 | 26.9
4 | GUAACAUGAGGAUCACCCAUGUCGUGCUAGAUGAGUUCUAGUGAGGAUAUACAUGGUAAAUAACUGUAGAAGGUGCUGGGUACA | – | – | 192 | 229
5 | GUAAUGUGAGGAUAUGGUAAAGAUAAGAUGAUGAAAGAACUCCAGAAGGCACAUGAGGAUCACCCAUGUAGAUG | 26.7 | 107 | – | –
6 | GUACCUUAUGAGAAGGCGAUCAUAAAACGUGAUCGAGGAUAUCAUGUAAACAUGAGGAUCACCCAUGUAUGGGUAUUAUGGUAC | – | – | 61.7 | 18.4
7 | GUACGUGGACAGAAGGUGACAUGAGGAUCACCCAUGUUAGUUGAGGUACCAGCGAUCCGCGUGAUUGAGGAUAUGUCUGCGGGC | 16.1 | 42.4 | – | –
8 | GUACUCAUGUAAGGAUAUGCAGCCGAAACGGCUGCAGAAGGUACUAUAAUACAUGAGGAUCACCCAUGUCAAAAUAAAAUAGUU | – | – | 116 | 35.4
9 | GUACUGUAGUGAGGAUAUACGAGAUCGAUAGAUCGGCGAUCCAUUUAUACAUGAGGAUCACCCAUGUAGAAGGCACUUCAGUAC | 5.62 | 56.6 | – | –
10 | GUACUUGUGCAGAAGGGCAUUUAAUUAGAUUUUUAUGUUGAUCAGAAAUGCAGGAUAUGUUAAACAUGAGGAUCACCCAUGUAC | – | – | 171 | 13.1
11 | GUAGAGUAAGGAUAUGGUGAAUAGGAUAGAAUGGUUAGAAACUAGAAGGUACAUGAGGAUCACCCAUGUAAUGU | 21.7 | 20.7 | – | –
12 | GUAGCACAAGCAAAUGUAACAUGAGGAUCACCCAUGUGUUAUGAGGAUAUGGAUGUGAAGUUAAUCCAGAAGGCAUUAUGCUAC | – | – | 25.2 | 13.2
13 | GUAGCAUACCAAGGAUAUUCAGGGCUUGGAUAGACAUGAGGAUCACCCAUGUGGCGAAAGCCUAGGGAGAAGGUGGAAUGCUAC | – | – | 16.7 | 15.2
14 | GUAGCAUACCGAGGAUAUUCAUAUCGUAAUCGAACAUGAGGAUCACCCAUGUGGCGAAAGCCUUGGGAGAAGGCGGAAUGCUAC | – | – | 360 | 25.9
15 | GUAGCAUAUGAUUUACAUGAGGAUCACCCAUGUAUCUUGGGUAAGGAUAUUGAUGUUAUGUUAAUCAAGAAGGUACUAUGCUAC | – | – | 50.5 | 8.66
16 | GUAGCGCUUGACAUGAGGAUCACCCAUGUUAGAUUGUUAUGUCAGGAUAUAGUCUAGAAACUAGACUAGAAGGGAUAUGCUACU | – | – | 251 | 39.8
17 | GUAGCUAUCGGAGGAUAUUCAUACCGGAAACGGACAUGAGGAUCACCCAUGUGGAGAAAGCCUUGGGAGAAGGCCGAUAGCUAC | – | – | 176 | 17.6
18 | GUAGCUAUCGGAGGAUAUUUAUACCGUAAACGGACAUGAGGAUCACCCAUGUGGCGAAAGCCUUGGGAGAAGGCCGAUAGCUAC | – | – | 32.6 | 4.68
19 | GUAGCUCAUGAGAAGGCGAUCAUGAAACAUGAUCGAGGAUAUCAUGUAAACAUGAGGAUCACCCAUGUAUGGGUAUUAUGCUAC | – | – | 126 | 47.1
20 | GUAGCUCCUGACAUGAGGAUCACCCAUGUUCACUUAUUAAAUCAGGAUAUCCUCUCGAAACGAGAGGAGAAGGGAUAAGCUACU | – | – | 7.84 | 7.36
21 | GUAGUACAUGAGGAUCACCCAUGUGUGGGCGCGUGAGGAUAUGUCCGUACCUGGCGUACGAUAGAAGGCAUGGUGC | – | – | 53.3 | 28.4
22 | GUAUAUACGUGGUACAUGAGGAUCACCCAUGUGUCUUUACAUGAGGAUAUGGAUUCUAAUUGGAUCCAGAAGGCAUGUAUAUAC | – | – | 73.1 | 27
23 | GUAUAUCACUUAGGAUAUCUGUAAUUUAUUGAAACAUGAGGAUCACCCAUGUUCAUAAAUUUAUAGGAGAAGGGAGUGAUAUAC | – | – | 4.19 | 4.24
24 | GUAUCGUAUGUGAGGAUAUAUUUGUCCUUGGAUUUGUAGAAGGCACAUGAGGAUCACCCAUGUCCUAGUGGUCC | 35.1 | 34.9 | – | –
25 | GUAUCUUACUGAGGAUAUUUACGAUUAGUGUAGACAUGAGGAUCACCCAUGUGGCGUUAGUCACGGGAGAAGGCAGUUUGAUAC | – | – | 82.5 | 21.3
26 | GUAUCUUAUGAGAAGGCGAUCAUGAAACAUGAUCGAGGAUAUCAUGUAAACAUGAGGAUCACCCAUGUAUGGGUAUUAUGGUAC | – | – | 179 | 71.9
27 | GUAUGAAAUACAGGAUAUGUUAGUUUUAAGUGUAUUGGUUAUUACUUAAUUACAGAAGGGUAUUACAUGAGGAUCACCCAUGUA | – | – | 16.5 | 10.8
28 | GUAUGAGCGAUAGGAUAUACUGGGAUUGAAUGGGUAGAAGGAUUUCUAGUGGGAAAGACAUGAGGAUCACCCAUGUCGCGGACC | – | – | 37.9 | 35.4

Row | Sequence | apparent Kd [1] [nM] | apparent Kd [2] [nM] | apparent Kd [3] [nM] | apparent Kd [4] [nM]
29 | GUAUGGAGUACAGGAUAUGUAAGUUUUAAGUGUAUUGGUUAUUACUUAAUUACAGAAGGGUAUUACAUGAGGAUCACCCAUGUA | – | – | 12.8 | 9.5
30 | GUAUUAAAGAUCCAUUUAUACAACAUGAGGAUCACCCAUGUGCAGGAUAUCGUGUGUUUUUUAUUCGAGAAGGGCAAAUUCAUU | 37 | 85.2 | – | –
31 | GUAUUAAAGAUCCAUUUUUACAACAUGAGGAUCACCCAUGUGCAGGAUAUCGUGUGUUUUAUAUUCGAGAAGGGCAAAUUCAUU | 51.8 | 109 | – | –
32 | GUCACCCGAUGAGGAUAUGCACAUGAGGAUCACCCAUGUGACCUCAUCGUGCCGGGAAGCCGGCUGCAGAAGGCAUUGAGGGAU | 7.76 | 7.25 | – | –
33 | GUCAGACGAGGAUAUAGAUUUAAGUACAUGAGGAUCACCCAUGUACAUAUGUAUUUAGAUUUAGAAGGCGUCUGAC | 28.2 | 31.6 | – | –
34 | GUCAGACGAGGAUAUAGAUUUGAUAACAUGAGGAUCACCCAUGUGAUCGAUAGAUCAGAUUUAGAAGGCGUCUGAC | 410 | 458 | – | –
35 | GUCAGCUCGUGAGGAUAUACAACACUGCUUCGGAAGUGUAUUAAGAUCACAUGAGGAUCACCCAUGUAGAAGGCACGAGCUGAU | 13.7 | 225 | – | –
36 | GUCAGCUCGUGAGGAUAUACAACACUGCUUCGGCAAUGUAUUAAGAUCACAUGAGGAUCACCCAUGUAGAAGGCACGAGCUGAU | 9.99 | 164 | – | –
37 | GUCAGCUCGUGAGGAUAUACAACACUGCUUCGGCAGCGUAUUAAGAUCACAUGAGGAUCACCCAUGUAGAAGGCACGAGCUGAU | 11.7 | 206 | – | –
38 | GUCAGCUCGUGAGGAUAUACAACACUGCUUCGGCAGUGUAUUAAGAUCACAUGAGGAUCACCCAUGUAGAAGGCAAGAGCUGAU | 13.2 | 227 | – | –
39 | GUCAGCUCGUGAGGAUAUACAACACUGCUUCGGCAGUGUAUUAAGAUCACAUGAGGAUCACCCAUGUAGAAGGCACGAGAUGAU | 14.3 | 237 | – | –
40 | GUCAGCUCGUGAGGAUAUACAUCACUGCUUCGGCAGUGUAUUAAGAGCACAUGAGGAUCACCCAUGUAGAAGGCACGAGCUGAU | 16.3 | 24.1 | – | –
41 | GUCAGCUCGUGAGGAUAUACAUGUGCUGGAGACAGCACUAAUUAAUUCACAUGAGGAUCACCCAUGUAGAAGGCACGAGCUGAU | 16.2 | 19.6 | – | –
42 | GUCAGCUCGUGAGGAUAUACAUGUGCUGGAUACAGCACUAUUAAGAUCACAUGAGGAUCACCCAUGUAGAAGGCACGAGCUGAU | 49.5 | 643 | – | –
43 | GUCAGCUCGUGAGGAUAUACGUCACUGCUUCGGCAGUGAAAUUUCCUCACAUGAGGAUCACCCAUGUAGAAGGCACGAGCUGAU | 11.5 | 208 | – | –
44 | GUCAGCUGGUGAGGAUAUACAACACUGCUUCGGCAGUGUAUUAAGAUCACAUGAGGAUCACCCAUGUAGAAGGCACGAGCUGAU | 13.1 | 207 | – | –
45 | GUCCCACAUGAGGAUCACCCAUGUGAGGAUAUGGAUUCGCUGGCCGUAGCCAGUGGAUCCAGAAGGCGCGUGAU | 73.5 | 77.2 | – | –
46 | GUCCGGAGGGAGAAGGGCUAGGAGGUCCAGCUUAUGUGUGUUGCAACAUGAGGAUCACCCAUGUAGCAGGAUAUCCCUUGUACA | 52.1 | 219 | – | –
47 | GUCCGGCGUGUAGGAUAUGGAUCCGAUUAGGAUCCAGAAGGACAUGAGGAUCACCCAUGUACAUGUAAACAGUCAUCACCGGAA | 9.2 | 57.7 | – | –
48 | GUCCUACAUGAGGAUCACCCAUGUGAGGAUAUGGUUUCGCUGGCCGUAGCCAGUGGAACCAGAAGGCGCGUGAU | 65.3 | 73.4 | – | –
49 | GUCGAGUGAGGAUAUGGUGAGUAGUGCCUGAGCGCUGCUCACCAGAAGGCACAUGAGGAUCACCCAUGUAUAAC | 23.7 | 41.7 | – | –
50 | GUCGGAAACGACAAUGAUAGGACUGAGGAUAUACAUAAGUUAGUCCACACAUGAGGAUCACCCAUGUAGAAGGCAGUCCUAUCU | 29.5 | 357 | – | –
51 | GUCGUGUGAGGAUAUGAUUGUACGGCAGACUAGCGUCUGCUUCAGAAGGCACAUGAGGAUCACCCAUGUUUGUC | 18.6 | 34.4 | – | –
52 | GUCGUGUGAGGAUAUGGAUCGACGCAGUGACAGUCAGCGACCUAGAAGGCACAUGAGGAUCACCCAUGUAUGUG | 54.6 | 97.5 | – | –
53 | GUCUCACAUGAGGAUCACCCAUGUGAGGAUAUGGAUUCGCUGGCCGUAGCCAGUGGAUCCAGAAGGCGCAUGAU | 20.5 | 22 | – | –
54 | GUCUUACAUGAGGAUCACCCAUGUGAGGAUAUCCCGGGCCCGGGCUUGCCCGGGCCCGGGAGAAGGCACAUGUU | 32.2 | 99.4 | – | –
55 | GUCUUACAUGAGGAUCACCCAUGUGAGGAUAUGGUUUCGCUGGCCGUAGCCAGUGGAACCAGAAGGCGCAUGAU | 25.7 | 44.9 | – | –
